From the EternaBench riboswitch data come the findings set out here.

The data set deals with MS2 coat protein. Put plainly: apparent Kd, MS2 coat protein; higher = weaker binding; RNA-MaP array; FMN 200 µM where present. In outline: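 Green signal was scaled to red-channel RNA signal and control-cluster median Fmax, and the apparent Kd was taken as the median of filtered per-cluster binding-curve fits. The binding series used SNAP-549-labelled MS2 coat protein from 0.7 or 1.5 nM, doubling to 3 µM, on designs transcribed by stalled E. coli RNA polymerase on Illumina sequencing-chip clusters. Each series ran without and then with constant ligand in 100 mM Tris-HCl pH 7.5, 80 mM KCl, 4 mM MgCl2, BSA, DTT, yeast tRNA and Tween-20.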

Where [1] appears, read: designed as: ON switch for flavin mononucleotide, no ligand.
Where [2] appears, read: ligand present: flavin mononucleotide, designed as: ON switch for flavin mononucleotide.
The mark [3] stands for this setting: designed as: OFF switch for flavin mononucleotide, no ligand.
Setting [4] is: ligand present: flavin mononucleotide, designed as: OFF switch for flavin mononucleotide.

For orientation: apparent Kd means a dissociation constant that holds for the conditions of the assay. Regarding “AUAUCCUAGAUAGGAUAUACUGAGGUUGAAUGGGUAGAAGGAUCGUUAGGGUAGACUACAUGAGGAUCACCCAUGUUGUUUAUU”, the “apparent Kd” value is 43.1 nM under setting [1] and 40.1 nM under setting [2].

As to “UUGGACGUCGUAGGAUAUGUAGGAUAUUCCUACAUGAGGAUCACCCAUGUUGACAUAGAAGAAGGACAGAAGGACGAUGUCCAU”, the “apparent Kd” value runs as follows: under setting [1], 88.3 nM; under setting [2], 4.86 nM.

In the case of “UGUCGGAGCAGAGGAUAUUACAUGAGGAUCACCCAUGUAUGAACCAAUAGCUGGAAACAGUAAUGUAAGAAGGCUGCUCCGACA”, the “apparent Kd” value stood at 7.33 nM under setting [3] and 76.2 nM under setting [4].

Regarding “GUCAGCUCGUGAGGAUAUACAUCACUGCUUCGGCAGUGUAUUAAGAUCACAUGAGGAUCACCCAUGUAGAAGGCACGAGCUGAU”, the “apparent Kd” value was found to be 42.5 nM under setting [3] and 620 nM under setting [4].

Consider “AUACAUGAGGAUCACCCAUGUCGCAGGUUAAGGCCCAAACCGAGAAGGGAUUCGGUCAAGCCUAAUCAGGAUAUCGGUGGAGCC”, for which the “apparent Kd” value was found to be 93.4 nM under setting [1] and 62.1 nM under setting [2].

On to “GUGGUUGUCGUAGGAUAUGUAGGAUAUUCCUACAUGAGGAUCACCCAUGUUCGCAUGGAAGAAGGACGGAAGGACGAUGACCAA”, for which the “apparent Kd” value by setting is: under setting [1], 306 nM; under setting [2], 125 nM.

In the case of “GUAUUUAGAUAAGGAUAUAAGUCUAUGACAUGAGGAUCACCCAUGUGUGUCUUAGAAGGUAUUUGGGUAAUAUUGUUACAGUAA”, the “apparent Kd” value under setting [2] came out at 16.2 nM.

“UUGGACGUCGUAGGAUAUGUAGGAUAUUCCUACAUGAGGAUCACCCAUGUUGACAUGUAAGAAGGACAGAAGGACGAUGUCCAU”: the “apparent Kd” value reads like this: under setting [1], 208 nM; under setting [2], 12.2 nM.

As for “GAUCAACAUGAGGAUCACCCAUGUGAGGAUAUGAUACUAUGUACUUCGGUACAUAGUAUCAGAAGGCAUGUGAA”, the “apparent Kd” value is, setting by setting: under setting [3], 78.1 nM; under setting [4], 111 nM.

As to “AUCUUGAGAGGAUAUACAUGAGGAUCACCCAUGUUGCUAACACCAUGCGGUCAUUUGCGUAGAAGGCUCAUCCG”, the “apparent Kd” value under setting [3] turned out to be 26.2 nM and the “apparent Kd” value under setting [4] was 104 nM.

Take “ACUAGAUGAGGAUAUGCAUAUUUUCGUGUUCUUCUAGGUUAACAUGAGGAUCACCCAUGUAGAAGGCGUCUAUA”: the “apparent Kd” value runs as follows: under setting [3], 19.7 nM; under setting [4], 35 nM.

With “CUGUUAUAGGUCCAGAAUUACAACAUGAGGAUCACCCAUGUGCAGGAUAUCGAGUUAAUUUUCAACGAGAAGGGCAUAGUCACG”, the “apparent Kd” value came to 35.9 nM under setting [3] and 67.6 nM under setting [4].

For “UGGUACGAGGGAGGAUAUGGGAAGAUACAUGAGGAUCACCCAUGUUUAAGAAUGCCGAGAGGCAACUAGAAGGCCCUAGUACCU”, the “apparent Kd” value under setting [1] came to 583 nM and the “apparent Kd” value under setting [2] worked out at 21.9 nM.

For “UUUUUAUUUAUAGGAUAUGGAAACAUGAGGAUCACCCAUGUAUGAUAAGAUAAAUUAUGAUAUGGCCAGAAGGAUAUUAUUUUU”, the “apparent Kd” value under setting [1] worked out at 31 nM and the “apparent Kd” value under setting [2] worked out at 34.8 nM.

As to “AAUAACAGAGGAUAUACUAUUUUAUGUGUUUGUUAUUUUGAACAUGAGGAUCACCCAUGUAGAAGGCUGAGUAA”, the “apparent Kd” value amounted to 28.8 nM under setting [3] and 28.9 nM under setting [4].

“CUUAGGUGUACAUGAGGAUCACCCAUGUCCCUGGUCAUUAGACAGGAUAUAUGGGCGGUCGCUUCAUAGAAGGGUUAAAUGGGU”: the “apparent Kd” value was 837 nM under setting [1] and 780 nM under setting [2].

In the case of “GUGUACAGAGGAUAUACAUAAGCUAGGAAACUAGCAACUUCACAUGAGGAUCACCCAUGUAGAAGGCUGUACAC”, the “apparent Kd” value came to 13.9 nM under setting [3] and 17.8 nM under setting [4].

Turning to “GCCUUACCGGUCAGGAUAUACACCCGUCACUCCUUGUAGAAGGGACAUGAGGAUCACCCAUGUACAUUACAUUG”, the “apparent Kd” value is, setting by setting: under setting [3], 31.1 nM; under setting [4], 29.2 nM.

For “AUGAGGUCAGGAUAUGCAUGGCGGGACUUGCGUCGUGGCGUGCAGAAGGGACAUGAGGAUCACCCAUGUGGAGG”, the “apparent Kd” value runs as follows: under setting [3], 177 nM; under setting [4], 249 nM.

For “GGUACCAACACAGGAUAUGCUUUCCUUUGGGAAGCAGAAGGGUGAAACAUGAGGAUCACCCAUGUGGUGCCAGGGCGUGAGCCC”, the “apparent Kd” value reads like this: under setting [1], 1360 nM; under setting [2], 79.5 nM.

Take “UGCCACCGGGAGAAGGGCAUACGUGAGGUCCUACAUAGUCACAUGAGGAUCACCCAUGUAGAAAUGCAGGAUAUCUCGUAGCAG”: the “apparent Kd” value reads like this: under setting [3], 6.93 nM; under setting [4], 13.4 nM.

As for “GCCAGGGAUUCAGGAUAUAUUAGCCGAGGCCGAGUAGAAGGGAAAUCCUGACAUGAGGAUCACCCAUGUCGACCCGCCUUCCUC”, the “apparent Kd” value by setting is: under setting [1], 20.5 nM; under setting [2], 21.1 nM.

Take “GGAAAUCAUGUAGGAUAUGCAUGGCGAAGCUACGCAGAAGGACAUGAGGAUCACCCAUGUUAUAGCGUCCGAGUAAGGAUGCAA”: the “apparent Kd” value runs as follows: under setting [3], 42.1 nM; under setting [4], 123 nM.

With “UUGGACGUCGUAGGAUAUGUAGGAUAUUCCUACAUGAGGAUCACCCAUGUUGACAUGGAAGAAGGACGGAAGGACGAUGUCCAU”, the “apparent Kd” value by setting is: under setting [1], 899 nM; under setting [2], 18.9 nM.

As for “UUUAUGGGACAGAAGGGCAUUUACAUGAGGAUCACCCAUGUUCAUCAUUGCAGGAUAUGUAUUACAUGAGGAUCACCUAUGUAC”, the “apparent Kd” value turned out to be 74.9 nM under setting [1] and 24.4 nM under setting [2].

On to “AGUUGGGUCACAGGAUAUGCGCCGGCAUGCGAAGCAGAAGGGUGACGAGGUUGGGAACAUGAGGAUCACCCAUGUAUCGCAUAA”, for which the “apparent Kd” value under setting [1] came out at 319 nM and the “apparent Kd” value under setting [2] amounted to 36.5 nM.

Take “AGGUAACAUGAGGAUCACCCAUGUCAGGAUAUCAGUAAGAUUAGAAUAGAGUAGAGGAUGAGAAGGGACUAUAU”: the “apparent Kd” value came out at 47 nM under setting [3] and 41.8 nM under setting [4].

With “CUCUUGUGAGGAUAUCAGGUGUGCUAGCGUACUGGUACAUCUGAGAAGGCACAUGAGGAUCACCCAUGUUUCUA”, the “apparent Kd” value under setting [3] was 148 nM and the “apparent Kd” value under setting [4] came out at 23.2 nM.

For “GUAGCUAUCGGAGGAUAUUCAUAAAACAUGAGGAUCACCCAUGUUAAAUUGGGAGAAGGCCGAUAGCUACAAGAGCGAAAGCUC”, the “apparent Kd” value under setting [1] came to 5.85 nM and the “apparent Kd” value under setting [2] was found to be 4.76 nM.

For “GUAGCAUACCGAGGAUAUUCAUGGAAUAAAUAAACAUGAGGAUCACCCAUGUGGCGAAAGCCUAGGGAGAAGGCGGAAUGCUAC”, the “apparent Kd” value under setting [1] turned out to be 269 nM and the “apparent Kd” value under setting [2] stood at 446 nM.

Regarding “GCCUUAUCUGUCAGGAUAUACAUUUUUUUUUUUUUGUAGAAGGGACAUGAGGAUCACCCAUGUACAUUACAUUG”, the “apparent Kd” value runs as follows: under setting [3], 42.4 nM; under setting [4], 42.9 nM.

In the case of “AAGGCGGCUCAGGCCGAGUUUCGCAGAAGGGCACAUGAGGAUCACCCAUGUACCUGGUCUGAUGUGCAGGAUAUGUGAGUCAGC”, the “apparent Kd” value came to 5.6 nM under setting [3] and 10.4 nM under setting [4].

Consider “AUACUCAUGUAAGGAUAUGCAGCCGAAACGGCUGCAGAAGGUACUAUAAUACAUGAGGAUCACCCAUGUCAAAAUAAAAUAGUC”, for which the “apparent Kd” value came out at 63.5 nM under setting [1] and 22.9 nM under setting [2].

With “UUAAAUCAUGUAGGAUAUGCAUGGCGAAGCUACGCAGAAGGACAUGAGGAUCACCCAUGUGCUAGCGACAGAGUACUGUUGCAA”, the “apparent Kd” value stood at 62.7 nM under setting [3] and 363 nM under setting [4].

For “GGAUAGGACAGAGGAUAUACGGCUAGGAGAUACUAGCUACUAUUCCUCACAUGAGGAUCACCCAUGUAGAAGGCUGUCCUAUCG”, the “apparent Kd” value is 17.6 nM under setting [3] and 140 nM under setting [4].

With “UCAUGUAUGUAGGAUAUCGAUGUCCUUGGACAUCGAGAAGGACGUACAUGAGGAUCACCCAUGUAACUUGCAUG”, the “apparent Kd” value by setting is: under setting [3], 25.4 nM; under setting [4], 16.8 nM.

In the case of “AAAACACAUGAGGAUCACCCAUGUGAGGAUAUCGUGCAGUAGACGAAAGUCUACUGCACGAGAAGGCACAAGGA”, the “apparent Kd” value by setting is: under setting [3], 49 nM; under setting [4], 81.3 nM.

Consider “UAGCAAACGACCUGUGUGUGACAUGAGGAUCACCCAUGUUAGAGAAGGCCGAUAGCGCCGCGUACGGAGGAUAUCUGACAGGGA”, for which the “apparent Kd” value reads like this: under setting [3], 24.1 nM; under setting [4], 30.3 nM.

Regarding “UUUUAACAUGAGGAUCACCCAUGUGAGGAUAUCGAAAUUUAUAUUUAUAUUAAUUUAUCGAGAAGGCACAUUUU”, the “apparent Kd” value runs as follows: under setting [3], 149 nM; under setting [4], 164 nM.

Take “CAUACACAUGAGGAUCACCCAUGUGAGGAUAUGAAUACGUUGUCCGUAGGCGACGUGAUCAGAAGGCGCUUGGU”: the “apparent Kd” value under setting [3] worked out at 45.4 nM and the “apparent Kd” value under setting [4] came to 61.8 nM.

Regarding “AGCUGGUGACAGCAUCGAGCUAAACAUGAGGAUCACCCAUGUAGAAGGCUGUACGGUUACCGUACAGAGGAUAUACAUAGCUCG”, the “apparent Kd” value by setting is: under setting [3], 6.11 nM; under setting [4], 6.3 nM.

For the sequence “AAAGUGUAAGGAUAUGCUGCUCGUCACUUGCGUGAUGAGUAGCAGAAGGUACAUGAGGAUCACCCAUGUAAAGA”, the “apparent Kd” value by setting is: under setting [3], 32.3 nM; under setting [4], 40.6 nM.

On to “GCAUCCAAUGUGAGGAUAUACCUCUGGAUACAGAGGUAGAAGGCACAUGAGGAUCACCCAUGUUACUAGGAUGC”, for which the “apparent Kd” value under setting [3] turned out to be 20.8 nM and the “apparent Kd” value under setting [4] was 44.4 nM.

For “GUUAUUGACAAGAAGGCAAACAUGAGGAUCACCCAUGUUCUACAUGGAUAUUGAGGAUAUUGCCAAUACAUGAGGAUCACCCAG”, the “apparent Kd” value reads like this: under setting [3], 63 nM; under setting [4], 68.8 nM.

“CGUAGGUAGCUGGAGGAUAUUCGAGUGGUAACAUGAGGAUCACCCAUGUGGUGAGAGGAACAUGAGGAGAAGGCUAGCUGCCUGC”: the “apparent Kd” value runs as follows: under setting [1], 1290 nM; under setting [2], 1530 nM.

As to “UAUGGUUAAGUCAGGAUAUACGUGCAGUUUUCUGAGUAGAAGGGACAUGAGGAUCACCCAUGUAUGGUAGUGUU”, the “apparent Kd” value is, setting by setting: under setting [3], 72.2 nM; under setting [4], 73.6 nM.

Turning to “AACGCGUCAGGAUAUGCCAUAAAUUACCUAGUACGACCAUAGCAGAAGGGACAUGAGGAUCACCCAUGUGGGUA”, the “apparent Kd” value turned out to be 92 nM under setting [3] and 67.6 nM under setting [4].

“GUGUAGGCAGGAUAUACAUGAGGAUCACCCAUGUGAAUAAGAUAGAAUAAGAUAAAGUGUAGAAGGGUUAGUGU”: the “apparent Kd” value was determined as 40.7 nM under setting [3] and 32.4 nM under setting [4].
